From ChEMBL document CHEMBL1155603, “Stilbene glycoside sulfates from Polygonum cuspidatum” (J Nat Prod, 2000) come the findings set out here.

Active and inactive are the calls of the source. No cut-off for these calls is given here.

One assay relates to Candida parapsilosis. Nature of the assay: Antifungal activity against Candida parapsilosis. In kind it is functional, organism-based. In a few lines: (§1)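 In vitro susceptibility test on yeasts, run by the National Committee for Clinical and Laboratory Standards procedure.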
The subject of the next assay is Candida albicans. Nature of the assay: Antifungal activity against Candida albicans. It counts as functional, organism-based. In a few lines:
as §1

Another assay concerns Sporothrix schenckii. Nature of the assay: Antifungal activity against Sporothrix schenckii. It counts as functional, organism-based.
The subject of the next assay is Aspergillus fumigatus. Nature of the assay: Antifungal activity against Aspergillus fumigatus. In kind it is functional, organism-based.
The next assay concerns Cryptococcus neoformans. Put plainly: Antifungal activity against Cryptococcus neoformans. In kind it is functional, organism-based. In a few lines:
as §1

In a further assay the test system is Fonsecaea pedrosoi. Nature of the assay: Antifungal activity against Fonsecaea pedrosoi. In kind it is functional, organism-based.
Another assay concerns Candida tropicalis. Put plainly: Antifungal activity against Candida tropicalis. It counts as functional, organism-based. In outline: as §1
Another assay deals with Trichophyton rubrum. Nature of the assay: Antifungal activity against Trichophyton rubrum. In kind it is functional, organism-based.
Another assay concerns A549. Nature of the assay: Cytotoxicity against human A549 cells after 96 hrs by MTT assay. It counts as functional, cell-based. Conditions: A549, 96 h. On the technique in general: Tetrazolium dyes change colour on reduction, which living cells bring about.

Consider `O=S(=O)(O)OC[C@H]1O[C@@H](Oc2cc(O)cc(/C=C\c3ccc(O)cc3)c2)[C@H](O)[C@@H](O)[C@@H]1O`, for which the outcome in the assay on Candida parapsilosis, in the assay with Candida albicans, in the assay with Sporothrix schenckii, in the assay on Aspergillus fumigatus, in the assay on Cryptococcus neoformans and in the assay with Fonsecaea pedrosoi was inactive. For the same compound, the outcome in the assay on Candida tropicalis and with Trichophyton rubrum was inactive.
In the case of `O=S(=O)(O)OC[C@H]1O[C@@H](Oc2cc(O)cc(/C=C/c3ccc(O)cc3)c2)[C@H](O)[C@@H](O)[C@@H]1O`, the outcome in the assay on Candida parapsilosis, with Candida albicans, in the assay with Sporothrix schenckii, in the assay with Aspergillus fumigatus, in the assay on Cryptococcus neoformans and in the assay with Fonsecaea pedrosoi was inactive. For the same compound, the outcome with Candida tropicalis and in the assay on Trichophyton rubrum was inactive.
For `O=S(=O)(O)Oc1ccc(/C=C/c2cc(O)cc(O[C@@H]3O[C@H](CO)[C@@H](O)[C@H](O)[C@H]3O)c2)cc1`, the result in the assay on Candida parapsilosis, in the assay with Candida albicans, in the assay on Sporothrix schenckii, in the assay on Aspergillus fumigatus, with Cryptococcus neoformans and in the assay on Fonsecaea pedrosoi was inactive. For the same compound, the result in the assay with Candida tropicalis and in the assay with Trichophyton rubrum was inactive.
As to `O=S(=O)(O)Oc1cc(/C=C\c2ccc(O)cc2)cc(O[C@@H]2O[C@H](CO)[C@@H](O)[C@H](O)[C@H]2O)c1`, the result in the assay with Candida parapsilosis, with Candida albicans, with Sporothrix schenckii, in the assay on Aspergillus fumigatus, in the assay with Cryptococcus neoformans and in the assay on Fonsecaea pedrosoi was inactive. The result in the assay with Candida tropicalis and with Trichophyton rubrum was inactive.
For the compound `O=S(=O)([O-])O[C@H]1[C@H](O)[C@@H](O)[C@H](Oc2cc(O)cc(/C=C/c3ccc(O)cc3)c2)O[C@@H]1CO.[K+]`, the result with Candida parapsilosis, in the assay on Candida albicans, in the assay on Sporothrix schenckii, in the assay with Aspergillus fumigatus, in the assay on Cryptococcus neoformans and in the assay with Fonsecaea pedrosoi was inactive. Moreover, the result with Candida tropicalis and in the assay on Trichophyton rubrum was inactive. For the same compound, the IC50 with A549 was determined as 80 µg/mL.
With `O=S(=O)(O)Oc1cc(/C=C/c2ccc(O)cc2)cc(O[C@@H]2O[C@H](CO)[C@@H](O)[C@H](O)[C@H]2O)c1`, the result with Candida parapsilosis, in the assay on Candida albicans, in the assay on Sporothrix schenckii, in the assay on Aspergillus fumigatus, with Cryptococcus neoformans and in the assay on Fonsecaea pedrosoi was inactive. Further, the outcome with Candida tropicalis and with Trichophyton rubrum was inactive.
`O=S(=O)(O)O[C@H]1[C@H](Oc2cc(O)cc(/C=C\c3ccc(O)cc3)c2)O[C@H](CO)[C@@H](O)[C@@H]1O`: the outcome with Candida parapsilosis, with Candida albicans, with Sporothrix schenckii, in the assay with Aspergillus fumigatus, in the assay on Cryptococcus neoformans and in the assay on Fonsecaea pedrosoi was inactive. The result in the assay on Candida tropicalis and in the assay on Trichophyton rubrum was inactive.
In the case of `O=S(=O)(O)O[C@H]1[C@H](Oc2cc(O)cc(/C=C/c3ccc(O)cc3)c2)O[C@H](CO)[C@@H](O)[C@@H]1O`, the result with Candida parapsilosis, in the assay on Candida albicans, in the assay on Sporothrix schenckii, with Aspergillus fumigatus, in the assay with Cryptococcus neoformans and in the assay on Fonsecaea pedrosoi was inactive. Besides, the result in the assay with Candida tropicalis and with Trichophyton rubrum was inactive.
In the case of `O=S(=O)(O)O[C@H]1[C@H](O)[C@@H](O)[C@H](Oc2cc(O)cc(/C=C\c3ccc(O)cc3)c2)O[C@@H]1CO`, the outcome in the assay with Candida parapsilosis, in the assay on Candida albicans, with Sporothrix schenckii, with Aspergillus fumigatus, in the assay on Cryptococcus neoformans and in the assay on Fonsecaea pedrosoi was inactive. Moreover, the outcome in the assay with Candida tropicalis and in the assay with Trichophyton rubrum was inactive.

A word on the IC50: it is the concentration needed to halve the response being measured. Low values mean higher potency, high ones lower potency.
